Assay results reported in paper PMC11044220 (ACS Omega, 2024).

Tests used:
EGFR-TK = EGFR-TK (Homo sapiens, UniProt P00533); experiment: EGFR-TK enzyme assay; assay type: biochemical
HepG2 cells [1] = experiment: Cell cycle analysis by flow cytometry; assay type: cell-based, human; conditions: for percentage of cells at the G1 phase: IC50 concentration (4.23 μM), control 50.7%
How it was run: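 HepG2 cells were treated for 48 h with 4.23 μM test compound, alongside untreated controls. DNA content was analysed by FACS to give the percentage of cells in G1, S and G2/M. The pre-G1 fraction was scored as the apoptotic (DNA-fragmented) population. Fold changes were expressed relative to the untreated control.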

HepG2 cells [2] = experiment: Annexin V-FITC/PI dual staining apoptosis assay; assay type: cell-based, human
HepG2 cells [3] = experiment: Mitochondrial membrane potential; assay type: cell-based, human; conditions: HepG2, 48 h, 4.23 μM (IC50 concentration)
How it was run: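 Whole HepG2 cells were incubated with 4.23 μM test compound for 48 h, then labelled with a green fluorescent mitochondrial dye. The percentage of cells with depolarised mitochondrial membranes was measured and expressed as fold relative to untreated HepG2 cells.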

p53 = experiment: qRT-PCR for apoptotic markers: p53; assay type: cell-based
Bax = experiment: qRT-PCR for apoptotic markers: Bax; assay type: cell-based
Bcl2 = experiment: qRT-PCR for apoptotic markers: Bcl2; assay type: cell-based
[4] = tested on: HepG2 liver cancer cell line; conditions: read-out: IC50 (μM) HepG2, MTT assay, mean of three independent replicates ± SE

Sequence of EGFR-TK (P00533 25-1210): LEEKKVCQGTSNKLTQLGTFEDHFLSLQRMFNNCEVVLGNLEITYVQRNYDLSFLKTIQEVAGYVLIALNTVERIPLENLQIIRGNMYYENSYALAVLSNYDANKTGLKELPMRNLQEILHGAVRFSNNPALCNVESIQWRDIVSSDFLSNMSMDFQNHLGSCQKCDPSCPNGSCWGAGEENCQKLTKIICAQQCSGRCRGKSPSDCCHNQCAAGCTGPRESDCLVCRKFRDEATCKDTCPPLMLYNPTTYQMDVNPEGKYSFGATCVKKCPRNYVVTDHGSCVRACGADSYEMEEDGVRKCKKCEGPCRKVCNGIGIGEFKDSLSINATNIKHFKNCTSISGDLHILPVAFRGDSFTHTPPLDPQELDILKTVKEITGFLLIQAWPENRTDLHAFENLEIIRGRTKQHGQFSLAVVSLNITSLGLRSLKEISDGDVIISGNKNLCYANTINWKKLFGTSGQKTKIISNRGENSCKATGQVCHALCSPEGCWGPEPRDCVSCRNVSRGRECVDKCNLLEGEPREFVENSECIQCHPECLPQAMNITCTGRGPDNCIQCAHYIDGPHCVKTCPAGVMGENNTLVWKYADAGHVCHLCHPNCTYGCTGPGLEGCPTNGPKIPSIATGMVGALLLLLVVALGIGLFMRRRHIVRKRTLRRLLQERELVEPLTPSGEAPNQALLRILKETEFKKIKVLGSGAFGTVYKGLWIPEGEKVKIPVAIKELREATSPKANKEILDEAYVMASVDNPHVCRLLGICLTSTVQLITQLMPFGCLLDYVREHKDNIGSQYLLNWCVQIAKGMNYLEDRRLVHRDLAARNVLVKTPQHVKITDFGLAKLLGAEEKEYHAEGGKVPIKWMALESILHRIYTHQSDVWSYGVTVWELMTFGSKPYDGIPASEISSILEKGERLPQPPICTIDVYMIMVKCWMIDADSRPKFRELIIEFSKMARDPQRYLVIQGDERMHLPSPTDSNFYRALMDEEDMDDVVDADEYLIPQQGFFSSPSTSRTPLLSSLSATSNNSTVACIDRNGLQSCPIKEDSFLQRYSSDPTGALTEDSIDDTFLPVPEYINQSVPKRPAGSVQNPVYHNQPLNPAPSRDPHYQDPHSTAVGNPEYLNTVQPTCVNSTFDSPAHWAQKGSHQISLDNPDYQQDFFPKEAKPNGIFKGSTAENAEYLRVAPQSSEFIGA

Compound: O=C1/C(=C/c2ccc(F)cc2)N=C(c2ccccc2)N1c1ccc(S(=O)(=O)Nc2ncccn2)cc1 [compound 6, (Z)-4-(4-(4-Fluorobenzylidene)-5-oxo-2-phenyl-4,5-dihydro-1H-imidazol-1-yl)-N-(pyrimidin-2-yl)benzenesulfonamide]
- IC50 (EGFR-TK): 0.13 µM
- percentage of cells at the G1 phase (HepG2 cells [1]; HepG2, 48 h): 64.2%
- cells at the pre-G1 phase (HepG2 cells [1]; HepG2, 48 h, IC50 concentration, control 2.5%): 55.5%
- cell cycle arrest at the G1 phase, fold compared to untreated HepG2 control (HepG2 cells [1]; HepG2, IC50 concentration): 1.28 fold
- total apoptotic cells (early and late apoptosis and necrosis) (HepG2 cells [2]; HepG2, 48 h, IC50 concentration (4.23 μM), control 2.5%): 55.5%
- ratio of both early and late apoptosis (HepG2 cells [2]; HepG2, IC50 concentration, control 0.7%): 44.8%
- decrease of MMP level, fold compared with untreated control HepG2 (HepG2 cells [3]): 2.84 fold
- p53 level, fold change compared with no treatment control (p53): 4.7 fold
- Bax level, fold change compared with no treatment control (Bax): 3.7 fold
- Bcl2 level, fold change (Bcl2): 0.38 fold

Compound: O=C(NN=C(c1ccccc1)c1ccccc1)/C(=C/c1ccc(F)cc1)NC(=O)c1ccccc1 [compound 5, (Z)-N-(3-(2-(Diphenylmethylene)hydrazinyl)-1-(4-fluorophenyl)-3-oxoprop-1-en-2-yl)benzamide]
- percentage of cells at the G1 phase (HepG2 cells [1]; HepG2, 48 h): 64.2%

Compound: O=C1NN(c2ccccc2)C(c2ccccc2)=N/C1=C\c1ccc(F)cc1 [compound 7, (Z)-5-(4-Fluorobenzylidene)-2,3-diphenyl-1,2-dihydro-1,2,4-triazin-6(5H)-one]
- IC50 [4]: 5.89 ± 0.19 µM
